From ChEMBL document CHEMBL3259728, “Design, synthesis and biological evaluation of some novel substituted quinazolines as antitumor agents” (2014)

Legend:
Type in all cases: functional
Malme-3M = experiment: Growth inhibition of human MALME-3M cells at 10 uM after 48 hrs by SRB assay; conditions: read-out: GI
Procedure, shortened: (§1)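 NCI-60 primary one-dose screen run at the US NCI, with human tumour lines from nine cancer types. Compound added once at 10^-5 M, followed by 48 h incubation. End point was sulforhodamine B protein staining read spectrophotometrically. Result given as percent growth of treated cells against untreated controls, reported as % growth inhibition.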

NCI-H322M = experiment: Growth inhibition of human NCI-H322M cells at 10 uM after 48 hrs by SRB assay; conditions: read-out: GI; procedure, shortened: as §1
U-251 = experiment: Growth inhibition of human U251 cells at 10 uM after 48 hrs by SRB assay; conditions: U-251, 48 h, read-out: GI; procedure, shortened: as §1
NCI-H23 = experiment: Growth inhibition of human NCI-H23 cells at 10 uM after 48 hrs by SRB assay; conditions: NCI-H23, 48 h, read-out: GI; procedure, shortened: as §1
[1] = Growth inhibition of human OVCAR3 cells at 10 uM after 48 hrs by SRB assay; conditions: OVCAR-3, 48 h, read-out: GI; procedure, shortened: as §1
MDA-MB-435 = experiment: Growth inhibition of human MDA-MB-435 cells at 10 uM after 48 hrs by SRB assay; conditions: MDA-MB-435, 48 h, read-out: GI; procedure, shortened: as §1
M14 = experiment: Growth inhibition of human M14 cells at 10 uM after 48 hrs by SRB assay; conditions: M14, 48 h, read-out: GI; procedure, shortened: as §1
[2] = Growth inhibition of human NCI-ADR-RES cells at 10 uM after 48 hrs by SRB assay; conditions: read-out: GI; procedure, shortened: as §1
[3] = Growth inhibition of human BT549 cells at 10 uM after 48 hrs by SRB assay; conditions: BT-549, 48 h, read-out: GI
Procedure, shortened: (§2)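 NCI primary one-dose screen. A single concentration of 10^-5 M was added to the cell culture, followed by 48 h incubation and an SRB protein-dye endpoint read spectrophotometrically. Results are growth percentage relative to untreated control cells, reported as % growth inhibition.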

T47D = experiment: Growth inhibition of human T47D cells at 10 uM after 48 hrs by SRB assay; conditions: read-out: GI; procedure, shortened: as §1
SF-268 = experiment: Growth inhibition of human SF268 cells at 10 uM after 48 hrs by SRB assay; conditions: SF-268, 48 h, read-out: GI; procedure, shortened: as §1
DU-145 = experiment: Growth inhibition of human DU145 cells at 10 uM after 48 hrs by SRB assay; conditions: DU-145, 48 h, read-out: GI; procedure, shortened: as §1
[4] = Growth inhibition of human RXF393 cells at 10 uM after 48 hrs by SRB assay; conditions: RXF 393, 48 h, read-out: GI; procedure, shortened: as §1
SNB-19 = experiment: Growth inhibition of human SNB19 cells at 10 uM after 48 hrs by SRB assay; conditions: SNB-19, 48 h, read-out: GI; procedure, shortened: as §1
ACHN = experiment: Growth inhibition of human ACHN cells at 10 uM after 48 hrs by SRB assay; conditions: read-out: GI; procedure, shortened: as §2
HT-29 = experiment: Growth inhibition of human HT-29 cells at 10 uM after 48 hrs by SRB assay; conditions: HT-29, 48 h, read-out: GI; procedure, shortened: as §1
MCF7 = experiment: Growth inhibition of human MCF7 cells at 10 uM after 48 hrs by SRB assay; conditions: MCF7, 48 h, read-out: GI; procedure, shortened: as §1
SK-MEL-2 = experiment: Growth inhibition of human SK-MEL-2 cells at 10 uM after 48 hrs by SRB assay; conditions: SK-MEL-2, 48 h, read-out: GI; procedure, shortened: as §1
A498 = experiment: Growth inhibition of human A498 cells at 10 uM after 48 hrs by SRB assay; conditions: A498, 48 h, read-out: GI; procedure, shortened: as §2
TK-10 = experiment: Growth inhibition of human TK10 cells at 10 uM after 48 hrs by SRB assay; conditions: TK-10, 48 h, read-out: GI; procedure, shortened: as §1
KM12 = experiment: Growth inhibition of human KM12 cells at 10 uM after 48 hrs by SRB assay; conditions: KM12, 48 h, read-out: GI; procedure, shortened: as §1
A549 = experiment: Growth inhibition of human A549 cells at 10 uM after 48 hrs by SRB assay; conditions: A549, 48 h, read-out: GI; procedure, shortened: as §2
MDA-MB-468 = experiment: Growth inhibition of human MDA-MB-468 cells assessed as cell growth at 10 uM after 48 hrs by SRB assay; conditions: MDA-MB-468, 48 h, read-out: GI; procedure, shortened: as §1
[5] = Growth inhibition of human HCT15 cells at 10 uM after 48 hrs by SRB assay; conditions: HCT-15, 48 h, read-out: GI; procedure, shortened: as §1
NCI-H522 = experiment: Growth inhibition of human NCI-H522 cells at 10 uM after 48 hrs by SRB assay; conditions: NCI-H522, 48 h, read-out: GI; procedure, shortened: as §1
HCT-116 = experiment: Growth inhibition of human HCT116 cells at 10 uM after 48 hrs by SRB assay; conditions: HCT-116, 48 h, read-out: GI; procedure, shortened: as §1
SW-620 = experiment: Growth inhibition of human SW620 cells at 10 uM after 48 hrs by SRB assay; conditions: SW-620, 48 h, read-out: GI; procedure, shortened: as §1
PC-3 = experiment: Growth inhibition of human PC3 cells at 10 uM after 48 hrs by SRB assay; conditions: PC-3, 48 h, read-out: GI; procedure, shortened: as §1
SK-OV-3 = experiment: Growth inhibition of human SKOV3 cells at 10 uM after 48 hrs by SRB assay; conditions: SK-OV-3, 48 h, read-out: GI; procedure, shortened: as §1
786-0 = experiment: Growth inhibition of human 786-0 cells at 10 uM after 48 hrs by SRB assay; conditions: 786-0, 48 h, read-out: GI; procedure, shortened: as §2
[6] = Growth inhibition of human OVCAR5 cells at 10 uM after 48 hrs by SRB assay; conditions: OVCAR-5, 48 h, read-out: GI; procedure, shortened: as §1
SN12C = experiment: Growth inhibition of human SN12C cells at 10 uM after 48 hrs by SRB assay; conditions: read-out: GI; procedure, shortened: as §1
SK-MEL-28 = experiment: Growth inhibition of human SK-MEL-28 cells at 10 uM after 48 hrs by SRB assay; conditions: SK-MEL-28, 48 h, read-out: GI; procedure, shortened: as §1
[7] = Growth inhibition of human SF539 cells at 10 uM after 48 hrs by SRB assay; conditions: SF-539, 48 h, read-out: GI; procedure, shortened: as §1
[8] = Growth inhibition of human UACC257 cells at 10 uM after 48 hrs by SRB assay; conditions: UACC-257, 48 h, read-out: GI; procedure, shortened: as §1
SR = experiment: Growth inhibition of human SR cells at 10 uM after 48 hrs by SRB assay; conditions: read-out: GI; procedure, shortened: as §1
K562 = experiment: Growth inhibition of human K562 cells at 10 uM after 48 hrs by SRB assay; conditions: K562, 48 h, read-out: GI; procedure, shortened: as §1
[9] = Growth inhibition of human UACC62 cells at 10 uM after 48 hrs by SRB assay; conditions: UACC-62, 48 h, read-out: GI; procedure, shortened: as §1
RPMI-8226 = experiment: Growth inhibition of human RPMI8226 cells at 10 uM after 48 hrs by SRB assay; conditions: RPMI-8226, 48 h, read-out: GI; procedure, shortened: as §1

SMILES | inhibition of growth at 10 µM (Malme-3M) [%] | inhibition of growth at 10 µM (NCI-H322M) [%] | inhibition of growth at 10 µM (U-251) [%] | inhibition of growth at 10 µM (NCI-H23) [%] | inhibition of growth at 10 µM [1] [%] | inhibition of growth at 10 µM (MDA-MB-435) [%] | inhibition of growth at 10 µM (M14) [%] | inhibition of growth at 10 µM [2] [%] | inhibition of growth at 10 µM [3] [%] | inhibition of growth at 10 µM (SF-268) [%] | inhibition of growth at 10 µM (DU-145) [%] | inhibition of growth at 10 µM [4] [%] | inhibition of growth at 10 µM (SNB-19) [%] | inhibition of growth at 10 µM (ACHN) [%] | inhibition of growth at 10 µM (HT-29) [%] | inhibition of growth at 10 µM (MCF7) [%] | inhibition of growth at 10 µM (SK-MEL-2) [%] | inhibition of growth at 10 µM (TK-10) [%] | inhibition of growth at 10 µM (KM12) [%] | inhibition of growth at 10 µM (A549) [%] | other results
Cc1ccc(C(=O)Nc2ccc(Cl)cc2C(=O)Nc2ccccc2)cc1 | 12 | < 10 | 14 | < 10 | < 10 | 11 | < 10 | < 10 | < 10 | < 10 | < 10 | < 10 | 13 | 17 | < 10 | 11 | < 10 | < 10 | < 10 | < 10 | inhibition of growth at 10 µM (T47D): 20%; inhibition of growth at 10 µM (A498): < 10%; inhibition of growth at 10 µM (MDA-MB-468): 11%; inhibition of growth at 10 µM [5]: 11%; inhibition of growth at 10 µM (NCI-H522): 21%; inhibition of growth at 10 µM (HCT-116): < 10%; inhibition of growth at 10 µM (SW-620): < 10%; inhibition of growth at 10 µM (PC-3): 15%; inhibition of growth at 10 µM (SK-OV-3): 12%; inhibition of growth at 10 µM (786-0): < 10%; inhibition of growth at 10 µM [6]: 14%; inhibition of growth at 10 µM (SN12C): < 10%; inhibition of growth at 10 µM (SK-MEL-28): < 10%; inhibition of growth at 10 µM [7]: 29%; inhibition of growth at 10 µM [8]: < 10%
Cc1ccc(-c2nc3ccc(Cl)cc3c(=O)n2NC(=O)CN)cc1 | < 10 | < 10 | < 10 | < 10 | < 10 | < 10 | 11 | < 10 | < 10 | < 10 | < 10 | < 10 | < 10 | 14 | 12 | 12 | < 10 | < 10 | < 10 | < 10 | inhibition of growth at 10 µM (SR): < 10%; inhibition of growth at 10 µM (K562): < 10%; inhibition of growth at 10 µM [9]: < 10%; inhibition of growth at 10 µM (MDA-MB-468): < 10%; inhibition of growth at 10 µM (NCI-H522): < 10%; inhibition of growth at 10 µM (HCT-116): 11%; inhibition of growth at 10 µM (SW-620): < 10%; inhibition of growth at 10 µM (PC-3): < 10%; inhibition of growth at 10 µM (SK-OV-3): < 10%; inhibition of growth at 10 µM (786-0): < 10%; inhibition of growth at 10 µM [6]: 11%; inhibition of growth at 10 µM (SN12C): < 10%; inhibition of growth at 10 µM (SK-MEL-28): < 10%; inhibition of growth at 10 µM [7]: 15%; inhibition of growth at 10 µM (RPMI-8226): < 10%; inhibition of growth at 10 µM [8]: < 10%
